Results from different studies.
Compare with care: the assays were run in different laboratories.
EGFR L858R: Epidermal growth factor receptor (EGFR, Homo sapiens, UniProt P00533, L858R)
EGFR L861Q: Epidermal growth factor receptor (EGFR, Homo sapiens, UniProt P00533, L861Q)

`CN1CCN(C(=O)c2ccc(NC(=O)Nc3ccc(N(C)c4ccnc(Nc5ccc(CS(C)(=O)=O)cc5)n4)cc3)cc2)CC1` has a remaining binding of 92% (EGFR L858R; binding; 1 µM).
`CC#CC(=O)N1CCC[C@H]1c1nc(-c2ccc(C(=O)Nc3ccccn3)cc2)c2c(N)nccn12` gave an inhibition of 2% (Epidermal growth factor receptor (EGFR, Homo sapiens, UniProt P00533, L858R/T790M); enzyme activity; inhibitor; 1 µM).
For `CCCCC(=O)Nc1ccc(-c2ccc3ncn(CCC)c(=O)c3c2)cn1`, the remaining binding was 100% (EGFR L861Q; binding; competition with immobilised ligand; 0.5 µM).
The remaining binding of `C1=C/COCc2cc(ccc2OCCN2CCCC2)Nc2nccc(n2)-c2cccc(c2)COC/1` is reported as 99% (Epidermal growth factor receptor (EGFR, Homo sapiens, UniProt P00533, del747-752/P753S); binding; 0.1 µM).
`Cc1ccc(NC(=O)c2ccnc(C(F)(F)F)c2)cc1-c1cc(OCCO)nc(N2CCOCC2)c1` has a remaining binding of 92% (EGFR L861Q; binding; 1 µM).
The inhibition of `C=CC(=O)N1CCC([C@@H]2CCNc3c(C(N)=O)c(-c4ccc(Oc5ccccc5)cc4)nn32)CC1` is reported as 73% (EGFR L861Q; cell-free assay; 1 µM).
`COc1ccc2[nH]c3c4[nH]c5ccc(OC)cc5c4c4c(c3c2c1)C(=O)NC4=O` gave a remaining binding of 45% (Epidermal growth factor receptor (EGFR, Homo sapiens, UniProt P00533, T790M); binding; 1 µM).
For `CO[C@@H]1[C@H](N(C)C(=O)c2ccccc2)C[C@H]2O[C@]1(C)n1c3ccccc3c3c4c(c5c6ccccc6n2c5c31)C(=O)NC4`, the inhibition was 74% (Epidermal growth factor receptor (EGFR, Homo sapiens, UniProt P00533, A750P/del747-749); enzyme activity; inhibitor; 1 µM).
`COc1ccc2oc(-c3ccc4nc(N)oc4c3)c/c(=N\c3ccccc3NC(=O)CCN)c2c1` gave a remaining binding of 92% (EGFR L858R; binding; 1 µM).
